Here are results for 11 molecules from ChEMBL document CHEMBL1154441, “Chemotherapy of leishmaniasis part-VIII: synthesis and bioevaluation of novel chalcones” (2008).

The source made the active and inactive calls. The calls are words filed in the database; no cut-off is given here.

Holding throughout (type): functional
Experiment [1] has as its system Leishmania donovani. Kind of experiment: Antileishmanial activity against Leishmania donovani MHOM/IN/Dd8 amastigotes infected in mouse J774A.1 cells assessed as inhibition of parasitic growth at 2 ug/ml after 24 hrs by luciferase activity-based luminescence assay. As to conditions: for percent inhibition of intracellular amastigote growth at 2 µg/mL: J774.A1, 24 h, read-out: INH. The procedure, abridged:
(§1)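 Macrophages seeded 5 × 10⁴ per well in RPMI-1640 + 10% FCS, 37 °C, CO₂; after 24 h infected with stationary-phase luciferase-expressing promastigotes (2.5 × 10⁵ per well) that transform to amastigotes. Medium replaced with compound in complete medium, incubated 37 °C for 24 h or more; then PBS added, mixed 1:1 with Steady-Glo, shaken 1–2 min, luminescence read to give growth inhibition.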

Experiment [2] has as its system Leishmania donovani. As to the kind of experiment: Antileishmanial activity against Leishmania donovani MHOM/IN/Dd8 promastigotes assessed as inhibition of parasitic growth at 5 ug/ml after 72 hrs by luciferase activity-based luminescence assay. Summed up:
(§2)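 Late-log luciferase-transfected L. donovani promastigotes (kept at 25 ± 1 °C in medium 199 + 10% FCS under G418) seeded at 5 × 10⁵ per well in medium 199; exposed 72 h to serial dilutions of compound in DMSO, with parallel DMSO dilutions as controls. Aliquot mixed 1:1 with Steady-Glo reagent; luminescence read as RLU and growth inhibition derived from luciferase signal.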

In experiment [3] the test system is Leishmania donovani. As to the kind of experiment: Antileishmanial activity against Leishmania donovani MHOM/IN/Dd8 amastigotes infected in mouse J774A.1 cells assessed as inhibition of parasitic growth at 5 ug/ml after 24 hrs by luciferase activity-based luminescence assay. As to conditions: for Percent inhibition of intracellular amastigote growth at 5 µg/mL: J774.A1, 24 h, read-out: INH. The procedure, abridged: as §1

Experiment [4] has as its system Leishmania donovani. Kind of experiment: Antileishmanial activity against Leishmania donovani MHOM/IN/Dd8 promastigotes assessed as inhibition of parasitic growth at 2 ug/ml after 72 hrs by luciferase activity-based luminescence assay. Summed up:
as §2

Regarding `COc1cc(/C=C/C(=O)CCC2C(C)=CCCC2(C)C)cc(OC)c1OC` (configuration not stated), the outcome with Leishmania donovani [1] and with Leishmania donovani [3] was inactive. Further, the inhibition at 5 µg/mL with Leishmania donovani [2] is 90%. In the experiment on Leishmania donovani [4], the inhibition at 2 µg/mL was 50%.

As for `COc1ccc(/C=C/C(=O)CCC2C(C)=CCCC2(C)C)cc1OC` (configuration not stated), the percent inhibition of intracellular amastigote growth at 2 µg/mL with Leishmania donovani [1] is 79%. The inhibition at 5 µg/mL with Leishmania donovani [2] came to 100%. For the same molecule, in the experiment with Leishmania donovani [3], the Percent inhibition of intracellular amastigote growth at 5 µg/mL was found to be 95%. Besides, in the experiment with Leishmania donovani [4], the inhibition at 2 µg/mL was found to be 100%.

For the molecule `CC1=CCCC(C)(C)C1CCC(=O)/C=C/c1ccc(OCc2ccccc2)cc1` (configuration not stated), the inhibition at 5 µg/mL in the experiment on Leishmania donovani [2] stood at 100%. In addition, the outcome with Leishmania donovani [3] was inactive. The inhibition at 2 µg/mL in the experiment with Leishmania donovani [4] came out at 61%.

As to `CC1=CCCC(C)(C)C1CCC(=O)/C=C/c1ccccc1[N+](=O)[O-]` (configuration not stated), the result with Leishmania donovani [1] and in the experiment with Leishmania donovani [3] was inactive. In the experiment on Leishmania donovani [2], the inhibition at 5 µg/mL was found to be 53%. Moreover, in the experiment with Leishmania donovani [4], the inhibition at 2 µg/mL was determined as 34%.

`CC1=CCCC(C)(C)C1CCC(=O)/C=C/c1ccc(O)cc1` (configuration not stated): the outcome with Leishmania donovani [1] and in the experiment on Leishmania donovani [3] was inactive. For the same molecule, in the experiment with Leishmania donovani [2], the inhibition at 5 µg/mL was 100%. In addition, in the experiment with Leishmania donovani [4], the inhibition at 2 µg/mL was 76%.

Take `CC1=CCCC(C)(C)C1CCC(=O)/C=C/c1cccnc1` (configuration not stated): in the experiment on Leishmania donovani [1], the percent inhibition of intracellular amastigote growth at 2 µg/mL is 33%. Besides, in the experiment with Leishmania donovani [2], the inhibition at 5 µg/mL amounted to 100%. The Percent inhibition of intracellular amastigote growth at 5 µg/mL in the experiment on Leishmania donovani [3] is 92%. Further, the inhibition at 2 µg/mL in the experiment with Leishmania donovani [4] stood at 100%.

For the molecule `CC1=CCCC(C)(C)C1CCC(=O)/C=C/c1cccc([N+](=O)[O-])c1` (configuration not stated), the inhibition at 5 µg/mL with Leishmania donovani [2] amounted to 99%. In the experiment with Leishmania donovani [3], the Percent inhibition of intracellular amastigote growth at 5 µg/mL is 65%. The inhibition at 2 µg/mL in the experiment on Leishmania donovani [4] is 98%.

On to `CC1=CCCC(C)(C)C1CCC(=O)/C=C/c1ccc(Cl)cc1` (configuration not stated), for which the percent inhibition of intracellular amastigote growth at 2 µg/mL with Leishmania donovani [1] was found to be 88%. Further, in the experiment with Leishmania donovani [2], the inhibition at 5 µg/mL turned out to be 100%. Also, the Percent inhibition of intracellular amastigote growth at 5 µg/mL in the experiment with Leishmania donovani [3] was determined as 93%. Moreover, the inhibition at 2 µg/mL in the experiment with Leishmania donovani [4] is 100%.

On to `COc1ccc(/C=C/C(=O)CCC2C(C)=CCCC2(C)C)cc1` (configuration not stated), for which the percent inhibition of intracellular amastigote growth at 2 µg/mL in the experiment on Leishmania donovani [1] was 40%. Further, the inhibition at 5 µg/mL with Leishmania donovani [2] is 98%. For the same molecule, in the experiment on Leishmania donovani [3], the Percent inhibition of intracellular amastigote growth at 5 µg/mL amounted to 81%. The inhibition at 2 µg/mL with Leishmania donovani [4] turned out to be 98%.

On to `CC1=CCCC(C)(C)C1CCC(=O)/C=C/c1ccc(CO)o1` (configuration not stated), for which the outcome in the experiment on Leishmania donovani [1] and in the experiment with Leishmania donovani [3] was inactive. In addition, the inhibition at 5 µg/mL in the experiment on Leishmania donovani [2] is 93%. Further, the inhibition at 2 µg/mL in the experiment on Leishmania donovani [4] turned out to be 65%.

Consider `CC1=CCCC(C)(C)C1CCC(=O)/C=C/c1ccc([N+](=O)[O-])cc1` (configuration not stated), for which the percent inhibition of intracellular amastigote growth at 2 µg/mL in the experiment on Leishmania donovani [1] stood at 74%. Also, the inhibition at 5 µg/mL in the experiment on Leishmania donovani [2] was determined as 99%. Also, the Percent inhibition of intracellular amastigote growth at 5 µg/mL in the experiment on Leishmania donovani [3] turned out to be 80%. In addition, the inhibition at 2 µg/mL with Leishmania donovani [4] was 95%.
